Screening data as filed in PubChem BioAssay.
Compounds with a hit are over-represented: about 3% of the library has one in this group of screens.
M4 PAM: positive allosteric modulators of human muscarinic M4 receptor. P08173. CHO-K1 hM4/Gqi5, Fluo-8 calcium fluorescence, ACh EC20; 0% = ACh EC20, 100% = maximal ACh. activation, % at 3 µM. actives 0.4% (n = 360,000);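 active = activation above its plate's cutoff, the mean activation of sample wells plus 3 SD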
TAAR1 antagonist: antagonists of human TAAR1 | Q96RJ0 | CHO RD-HGA16 TAAR1, Fluo-8 calcium fluorescence, antagonist | inhibition, % at 3 µM | actives 1.5% (n = 360,000);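 active = inhibition above a per-plate cutoff, the mean inhibition of test compounds on that plate plus 3 SD, cut at about 49% in these data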
Target sequence (Q96RJ0 whole entry, looked up): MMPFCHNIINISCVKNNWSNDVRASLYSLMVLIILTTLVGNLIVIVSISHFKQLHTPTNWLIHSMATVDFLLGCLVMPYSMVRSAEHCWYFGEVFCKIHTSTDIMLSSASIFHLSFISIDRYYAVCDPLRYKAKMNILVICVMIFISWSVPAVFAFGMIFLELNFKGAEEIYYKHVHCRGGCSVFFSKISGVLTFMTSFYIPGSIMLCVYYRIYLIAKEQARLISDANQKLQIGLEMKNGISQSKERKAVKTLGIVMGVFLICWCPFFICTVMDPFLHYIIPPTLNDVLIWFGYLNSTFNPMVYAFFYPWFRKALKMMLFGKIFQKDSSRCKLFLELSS
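Assay system: CHO-derived RD-HGA16 cells stably expressing human TAAR1 plus Gα16. Timing: 140 s kinetic read after compound, 140 s after agonist. Technique: kinetic Fluo-8 calcium fluorescence measurement. Measure: % inhibition of agonist calcium response.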
CHRM4 antagonist: CHRM4 antagonism in calcium assay. inhibition, % at 3 µM. actives 0.73% (n = 360,000). AID 624125. CHO-hM4 cells, ACh EC80, Fluo-8 calcium fluorescence;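 active = inhibition above its plate's cutoff, the mean inhibition of sample wells plus 3 SD, cut at about 27% in these data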
M4 ag: agonists of human muscarinic M4 receptor (CHRM4); activation, % at 3 µM; CHO-K1 hM4/Gqi5, Fluo-8 calcium fluorescence; vehicle 0%, full acetylcholine response 100%; actives 0.14% (n = 360,000); AID 624127;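 active = activation above the run mean over all test wells plus 3 SD, cut at about 32% in these data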;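 note: peak over basal fluorescence ratio per well then scaled between controls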
TAAR1 ag: agonists of human TAAR1. Q96RJ0. CHO RD-HGA16 TAAR1, Fluo-8 calcium fluorescence; vehicle wells 0%, saturating PEA agonist 100%. activation, % at 3 µM. actives 0.99% (n = 360,000). AID 624467;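 active = activation above the mean activation of all test compounds in the run plus 3 SD, cut at about 38% in these data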
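test system = CHO RD-HGA16 cells carrying human TAAR1 plus Gα16 | schedule = 17-24 h seeding, 75 min 37 °C dye, 30 min RT | compound dosing = 3 µM single concentration | control set = DMSO and PEA EC100 | replicates = n 1 | signal = Fluo-8 fluorescence, 5 s baseline then 140 s kinetic read | measure = percent activation vs PEA EC100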
TAAR1 nonsel count: nonselective antagonist in TAAR1 antagonist counter-screen. shares compounds with TAAR1 antagonist. counterscreen cell line, calcium fluorescence, antagonist mode. inhibition, % at 3 µM. actives 77% (n = 2,400). AID 651780; in the data active = inhibition above about 22%;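 note: CHO-Ga16 host cells stimulated with ATP at an EC80 level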
TAAR1 ant conf: human TAAR1 antagonism, confirmed; shares compounds with TAAR1 antagonist; TAAR1-expressing cells, fluorescence antagonist read-out; inhibition, % at 3 µM; actives 40% (n = 2,400); in the data active = inhibition above about 49%;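 note: CHO-Ga16 host cells challenged with agonist PEA near its EC80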
Ga16 nonsel ag: nonselective Ga16 agonism, counter-screen; shares compounds with TAAR1 antagonist; Ga16-expressing cells, calcium fluorescence, agonist counterscreen; activation, % at 3 µM; actives 18% (n = 2,400); in the data active = activation above about 12%
TAAR1 ag count: TAAR1 agonism, antagonist counter-screen | shares compounds with TAAR1 antagonist | hTAAR1 cell line, fluorescence activation, agonist mode | activation, % at 3 µM | actives 2% (n = 2,400) | AID 651955; in the data active = activation above about 37%;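 note: CHO cells stably expressing TAAR1 with calcium dye readout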
Of the large screens only hits and unclear results are named; the others gave an inactive call (follow-up assays come after a bar, where shown).

CCS(=O)(=O)N(C)C[C@@H]1OCc2ccccc2-c2c(n(C)c3ccccc23)C(=O)N([C@H](C)CO)C[C@@H]1C	none (no result: M4 PAM, CHRM4 antagonist, M4 ag)
Cc1ccc(S(=O)(=O)N(C)c2ccc(OC(=O)CN3C(=O)NC4(CCCC4)C3=O)cc2)cc1C	TAAR1 antagonist 82 | TAAR1 nonsel count 40 | TAAR1 ant conf 51 | Ga16 nonsel ag 12 | TAAR1 ag count inactive
CCN(CC)C(=O)c1[nH]cnc1C(=O)NCC(=O)OCc1ccccc1	TAAR1 antagonist 70.8 | TAAR1 nonsel count 25.2 | TAAR1 ant conf 52.4 | Ga16 nonsel ag inactive | TAAR1 ag count inactive
Cc1ccccc1NC(=O)CCN1C(=O)CSC1=O	TAAR1 antagonist 105.9 | TAAR1 nonsel count inactive | TAAR1 ant conf inactive | Ga16 nonsel ag inactive | TAAR1 ag count inactive
COC(=O)c1ccc(C)c(NC(=O)CCSc2ccc(Cl)cc2)c1	none
Cc1[nH]c2ccccc2c1CC(=O)Nc1ccc(Nc2cccnc2)c(-c2cc(C(F)(F)F)cc(C(F)(F)F)c2)c1	none (no result: M4 PAM, CHRM4 antagonist, M4 ag)
O=C(NCCc1cccs1)C1CC(c2ccccc2F)=NO1 (stereo unspecified)	TAAR1 antagonist 74 | TAAR1 nonsel count inactive | TAAR1 ant conf 81 | Ga16 nonsel ag inactive | TAAR1 ag count 68
CCCCCCN1CCN(C2CN(Cc3cn(Cc4ccc(C(F)(F)F)cc4)nn3)S(=O)(=O)C2)CC1 (stereo unspecified)	none (no result: M4 PAM, CHRM4 antagonist, M4 ag)
Cc1cc(C(=O)NCCN2C(=O)S/C(=C\c3cccs3)C2=O)ccc1[N+](=O)[O-]	TAAR1 antagonist 57.2 | TAAR1 nonsel count 37.6 | TAAR1 ant conf inactive | Ga16 nonsel ag inactive | TAAR1 ag count inactive
COc1ccc(/C=N/NC(=O)c2cc3c(ccc4ccccc43)o2)cc1OC	TAAR1 antagonist 53 | TAAR1 nonsel count 28 | TAAR1 ant conf inactive | Ga16 nonsel ag inactive | TAAR1 ag count inactive
Cc1ccc(C(=O)N(C)[C@H]2C[C@H]3c4[nH]c5c(-c6ccccc6)cccc5c4CCN3C(=O)[C@H]2[C@H](C)O)cc1	none (no result: M4 PAM, CHRM4 antagonist, M4 ag)
CCN(CC)S(=O)(=O)c1ccc(OC)c(NC(=O)C(C)Oc2ccc3c(C)cc(=O)oc3c2)c1 (stereo unspecified)	TAAR1 antagonist 103 | TAAR1 nonsel count inactive | TAAR1 ant conf inactive | Ga16 nonsel ag inactive | TAAR1 ag count inactive
Oc1ccc(/C=N/Nc2nc(-c3cccnc3)nc3ccccc23)c(O)c1	TAAR1 antagonist 81 | TAAR1 nonsel count 23 | TAAR1 ant conf inactive | Ga16 nonsel ag inactive | TAAR1 ag count inactive
Cc1cccc(C(=O)NCC(=O)OCC(=O)c2ccc(C)s2)c1	none
C#CCNC(=O)c1cc2cccnc2nc1N	none (no result: M4 PAM, CHRM4 antagonist, M4 ag)
CCOc1ccc(CN(C)C(=O)[C@H](Cc2ccccc2)NC(=O)OCc2ccccc2)cc1OC	TAAR1 antagonist 62 | TAAR1 nonsel count 30 | TAAR1 ant conf 55 | Ga16 nonsel ag inactive | TAAR1 ag count inactive
C=C(C)C(=O)OCC(O)COc1ccc(C(C)(C)c2ccc(OCC(O)COC(=O)C(=C)C)cc2)cc1 (stereo unspecified)	TAAR1 antagonist 92, CHRM4 antagonist 32 | TAAR1 nonsel count 55 | TAAR1 ant conf 70 | Ga16 nonsel ag 19 | TAAR1 ag count inactive
CC(C)=CCn1c2ccc(NC(=S)NC3CC3)cc2c(=O)n1C	none
Cc1sc2ncnc(N3CCC(C(=O)N(C)CC(=O)Nc4ccccc4Cl)CC3)c2c1C	TAAR1 antagonist 64 | TAAR1 nonsel count 25 | TAAR1 ant conf inactive | Ga16 nonsel ag inactive | TAAR1 ag count inactive
Cc1ccc(CN2CCNC(=O)C2CC(=O)NC2CCCCCC2)cc1 (stereo unspecified)	none
CCOC(=O)CSc1nc2cc(C(=O)N3CCCC3)ccc2c(=O)n1Cc1ccccc1	TAAR1 antagonist 105 | TAAR1 nonsel count inactive | TAAR1 ant conf inactive | Ga16 nonsel ag inactive | TAAR1 ag count inactive
